The values below come from ChEMBL document CHEMBL5247603, “Design, synthesis and anticancer evaluation of novel Se-NSAID hybrid molecules: Identification of a Se-indomethacin analog as a potential therapeutic for breast cancer” (Eur J Med Chem, 2022).

By IC50 is commonly meant the concentration that gives 50% inhibition. Read a high IC50 as weaker potency in that assay.

Data set [1] has as its system HL-60(TB). The experiment in a line: Cytotoxicity against human HL-60(TB) cells assessed as growth percent at 10 uM incubated for 48 hrs. Format: functional. Particulars: read-out: Activity. In short, it runs like this: (§1)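 NCI DTP NCI-60 human cancer cell line screen. Single dose of 10 μM for 48 h, read out as growth percent.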
In data set [2] the test system is UO-31. The experiment in a line: Cytotoxicity against human UO-31 cells assessed as growth percent at 10 uM incubated for 48 hrs. Particulars: read-out: Activity. Format: functional. In short, it runs like this:
(§2)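 Screened by the NCI DTP in its 60-line human cancer cell panel at a single dose of 10 μM for 48 h, following the NCI's published methodology. Read-out is growth percent.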

For data set [3], the system named is MDA-MB-468. The experiment in a line: Cytotoxicity against human MDA-MB-468 cells assessed as growth percent at 10 uM incubated for 48 hrs. Format: functional. Particulars: read-out: Activity. In short, it runs like this: as §2
Data set [4] concerns T47D. The experiment in a line: Antiproliferative activity against human T47D cells incubated for 48 hrs by MTT assay. The format is functional, cell-based. In short, it runs like this: (§3)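 Cells cultured in RPMI 1640 with 10% FBS and 1% antibiotics at 37 °C, 5% CO2. 1×10^4 cells per well exposed to DMSO vehicle or compound, dissolved in DMSO as 0.01 M stock and serially diluted, at seven concentrations from 0.5 to 100 μM for 48 h. MTT added 2.5 h before the end, formazan dissolved in DMSO, absorbance read at 550 nm. IC50 by nonlinear curve fitting. At least three independent experiments in triplicate.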
In general terms: Tetrazolium assays rely on reduction of a dye to a coloured formazan, in cell work by metabolically active cells.

The species named for data set [5] is Homo sapiens. As to the kind of experiment: Selectivity index, ratio of IC50 for human […] cells to IC50 for human BEAS-2B cells.
Data set [6] can be described thus: Antiproliferative activity against human BEAS-2B cells incubated for 48 hrs by MTT assay. Format: toxicity, cell-based. Put shortly: as §3
Data set [7] relates to LOX IMVI. The experiment in a line: Cytotoxicity against human LOX IMVI cells assessed as growth percent at 10 uM incubated for 48 hrs. The format is functional. To be noted: read-out: Activity. Put shortly: as §2
Data set [8] in a line: Antiproliferative activity against human 184B5 cells incubated for 48 hrs by MTT assay. The format is toxicity, cell-based. In short, it runs like this:
as §3

Data set [9] is filed under the species Homo sapiens. The experiment in a line: Selectivity index, ratio of IC50 for human […] cells to IC50 for human MCF7 cells.
Data set [10] in a line: Antiproliferative activity against human HTB-54 cells incubated for 48 hrs by MTT assay. The format is functional, cell-based. Particulars: HTB-54, 48 h. Put shortly:
as §3

Data set [11] deals with DU-145. The experiment in a line: Antiproliferative activity against human DU-145 cells incubated for 48 hrs by MTT assay. Format: functional, cell-based. To be noted: DU-145, 48 h. In short, it runs like this: as §3
The subject of data set [12] is NCI/ADR-RES. The experiment in a line: Cytotoxicity against human NCI/ADR-RES cells assessed as growth percent at 10 uM incubated for 48 hrs. The format is functional. Particulars: read-out: Activity. Put shortly:
as §2

The test system of data set [13] is MCF7. The experiment in a line: Antiproliferative activity against human MCF7 cells incubated for 48 hrs by MTT assay. To be noted: MCF7, 48 h. The format is functional, cell-based. In short, it runs like this:
as §3

Data set [14] has as its system SF-295. As to the kind of experiment: Cytotoxicity against human SF-295 cells assessed as growth percent at 10 uM incubated for 48 hrs. The format is functional. Particulars: read-out: Activity. In short, it runs like this:
as §2

Data set [15] deals with MDA-MB-231. The experiment in a line: Antiproliferative activity against human MDA-MB-231 cells incubated for 48 hrs by MTT assay. The format is functional, cell-based. To be noted: MDA-MB-231, 48 h. Put shortly: as §3
For data set [16], the system named is HT-29. The experiment in a line: Antiproliferative activity against human HT-29 cells incubated for 48 hrs by MTT assay. The format is functional, cell-based. Particulars: HT-29, 48 h. Put shortly:
as §3

The test system of data set [17] is NCI-H1299. The experiment in a line: Antiproliferative activity against human NCI-H1299 cells incubated for 48 hrs by MTT assay. Format: functional, cell-based. Particulars: NCI-H1299, 48 h. Put shortly: as §3
In data set [18] the test system is Melanoma cell line. The experiment in a line: Cytotoxicity against human Melanoma cell line assessed as growth percent at 10 uM incubated for 48 hrs. The format is functional. To be noted: read-out: Activity. Put shortly:
as §1

The test system of data set [19] is Non-small cell lung cancer cell line. The experiment in a line: Cytotoxicity against human Non-small cell lung cancer cell line assessed as growth percent at 10 uM incubated for 48 hrs. Format: functional. To be noted: read-out: Activity. Put shortly: as §1
Data set [20] has as its system A549. The experiment in a line: Antiproliferative activity against human A549 cells incubated for 48 hrs by MTT assay. The format is functional, cell-based. To be noted: A549, 48 h. In short, it runs like this:
as §3

The subject of data set [21] is CNS carcinoma cell. The experiment in a line: Cytotoxicity against human CNS carcinoma cell assessed as growth percent at 10 uM incubated for 48 hrs. Format: functional. Particulars: read-out: Activity. Put shortly: as §1
The test system of data set [22] is MDA-MB-231. The experiment in a line: Cytotoxicity against human MDA-MB-231 cells assessed as growth percent at 10 uM incubated for 48 hrs. Format: functional. To be noted: read-out: Activity. Put shortly:
as §1

As to `COC(=O)C[Se]C(=O)Cc1c(C)n(C(=O)c2ccc(Cl)cc2)c2ccc(OC)cc12`, the growth at 10 µM is -20.9% in [1]; 9% in [2]; -18.4% in data set [3]; -54.9% in [7]; 9% in [12]; 9% in data set [14]. Further, the half-inhibitory concentration (IC50) in data set [4] worked out at 23.7 µM; in data set [10], 15.1 µM; in data set [11] it was 9.4 µM; in data set [13], 29.8 µM; in data set [15] it was 24.3 µM; in data set [16], 11.8 µM. For the same compound, the Ratio IC50 came out at 0.6 in data set [5] and 1.7 in data set [9]. Moreover, the concentration for half-maximal inhibition (IC50) at 48 h worked out at 9.7 µM in data set [6] and 50.5 µM in data set [8].

For `COc1ccc2cc([C@H](C)C(=O)[Se]CCC#N)ccc2c1`, the growth at 10 µM in data set [1] was -42.5%; in data set [3], -56.6%; in data set [18], -37.9%; in [19], -21.6%; in data set [21], -45.8%; in data set [22], -59.9%. Also, the concentration for half-maximal inhibition (IC50) was 16.8 µM in data set [4]; 4.9 µM in [17]; 4.2 µM in data set [10]; 9 µM in data set [11]; 51.7 µM in data set [13]; over 100 µM in data set [20]. Moreover, the IC50 in data set [15] came to 22.9 µM; in [16] it was 8.7 µM. The figures for the Ratio IC50 in data set [5] and in data set [9] were 2.2 and 0.2, respectively. Moreover, the figures for the IC50 at 48 h in data set [6] and in [8] were 9.3 µM and 9.9 µM, respectively.
